The text below walks through data of ChEMBL document CHEMBL2321684, “Novel hybrids of optically active ring-opened 3-n-butylphthalide derivative and isosorbide as potential anti-ischemic stroke agents” (J Med Chem, 2013).

Converted amounts (≈) assume the structure as drawn. The source made the active and inactive calls. The calls are words filed in the database; no cut-off is given here.

Series [1] relates to Rattus norvegicus. The series can be described thus: Antithrombotic activity in Sprague-Dawley rat assessed as reduction in arteriovenous shunt-induced dry thrombus weight at 340 mg/kg, administered via gavage for 7 days prior to arteriovenous shunt-challenge measured up to 15 mins relative to control. Type of series: functional, organism-based. Details: dose 340 mg/kg. An outline of the steps:
(§1)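 Male SD rats (250−280 g), n = 12 per group, dosed by gavage daily for 7 days in 0.5% CMC-Na. Two hours after the last dose, rats were anesthetized with chloral hydrate (300 mg/kg ip). A saline-filled 14 cm polyethylene catheter holding a 6 cm silk thread linked the left jugular vein and right carotid artery for 15 min. The thrombus was then weighed wet and dry. Results are mean ± SD, analysed by ANOVA/Tukey.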

Series [2] is described as follows: Stability in artificial intestinal juice assessed as compound remaining at pH 6.8 measured immediately by HPLC analysis. Type of series: physicochemical. As to conditions: simulated gi fluid.
Series [3] concerns Rattus norvegicus. The series can be described thus: Antithrombotic activity in Sprague-Dawley rat assessed as reduction in arteriovenous shunt-induced wet thrombus weight at 340 mg/kg, administered via gavage for 7 days prior to arteriovenous shunt-challenge measured up to 15 mins relative to control. Type of series: functional, organism-based. Details: dose 340 mg/kg. An outline of the steps: as §1

For another series, the system named is Platelet. The series can be described thus: Antiplatelet aggregation activity in rabbit platelets assessed as inhibition of ADP-induced platelet aggregation at 0.1 mM incubated for 5 mins prior to ADP-challenge measured within 5 mins by turbidimetric analysis. Type of series: functional, cell-based. Conditions: Oryctolagus cuniculus. The gist of the method:
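Rabbit carotid blood was citrated (3.8%, 9:1). PRP was adjusted with PPP to 400−450 × 10⁹ platelets/L. PRP was preincubated with compound or DMSO for 5 min at 37 °C, then aggregation was induced with ADP at 10 μM. Maximum aggregation rate was recorded over 5 min using Born's turbidimetry. Inhibition % was calculated versus vehicle; n = 6, mean ± SD.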

A short description of series [4]: Plasma concentration in ICR mouse at 680 mg/kg, po after 4 hrs by HPLC analysis. Details: dose 680 mg/kg, route oral. Type of series: ADME, organism-based. The gist of the method:
(§2)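 Male ICR mice (30−35 g), n = 6 per time point, were given a single 680 mg/kg gavage dose and sacrificed at 0.5, 1, 2, 4 and 8 h. Brains were rinsed, weighed and homogenized in 3 volumes of saline. Plasma and homogenate were precipitated with 3 volumes of acetonitrile.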

Series [5] is described as follows: Plasma concentration in ICR mouse at 680 mg/kg, po after 2 hrs by HPLC analysis. Type of series: ADME, organism-based. Details: dose 680 mg/kg, route oral. An outline of the steps: as §2
The test system of series [6] is Rattus norvegicus. Kind of series: Antiischemic activity in Sprague-Dawley rat assessed as reduction in middle cerebral artery occlusion-induced necrosis in neurons at 80 mg/kg administered via gavage for 7 days prior to middle cerebral artery occlusion-challenge measured after 24 hrs by microscopic analysis. Type of series: functional, organism-based. Details: dose 80 mg/kg. An outline of the steps: (§3)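 Male SD rats (280−320 g), n = 12 per group, dosed by gavage daily for 7 days in 0.5% CMC-Na vehicle. Sham animals received vehicle only. Two hours after the last dose, rats were anesthetized with chloral hydrate (300 mg/kg ip) and given MCAO for 2 h, then reperfused. Body temperature was held at 37 °C. All endpoints were read at 24 h post reperfusion.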

The nature of series [7]: Antiplatelet aggregation activity in rabbit platelets assessed as inhibition of arachidonic acid-induced platelet aggregation incubated for 5 mins prior to arachidonic acid-challenge measured within 5 mins by Born's turbidimetric analysis. Type of series: functional, cell-based. As to conditions: Oryctolagus cuniculus. An outline of the steps: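 Rabbit citrated PRP was adjusted to 400−450 × 10⁹ platelets/L and preincubated for 5 min at 37 °C with vehicle DMSO or compound at 0.1−1.6 mM (at least five concentrations). Aggregation was induced with arachidonic acid (0.33 mM, per the methods text). Maximum aggregation rate was recorded over 5 min by Born's turbidimetry, and IC₅₀ was derived from inhibition versus vehicle (mean ± SD).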

Series [8] concerns Rattus norvegicus. The series can be described thus: Antiischemic activity in Sprague-Dawley rat assessed as reduction in middle cerebral artery occlusion-induced abnormal changes in brain at 80 mg/kg administered via gavage for 7 days prior to middle cerebral artery occlusion-challenge measured after 24 hrs by microscopic analysis. Type of series: functional, organism-based. Details: dose 80 mg/kg. The gist of the method:
as §3

Series [9] can be described thus: Biodistribution in ICR mouse brain at 680 mg/kg, po after 8 hrs by HPLC analysis. Details: dose 680 mg/kg, route oral. Type of series: ADME, organism-based. As to conditions: read-out: Drug uptake. The gist of the method:
as §2

Series [10] in a line: Stability in artificial intestinal juice assessed as compound remaining at pH 6.8 after 8 hr by HPLC analysis. Type of series: physicochemical. As to conditions: simulated gi fluid, pH 6.8, 8 h.
For series [11], the system named is Rattus norvegicus. The series can be described thus: Antithrombotic activity in Sprague-Dawley rat assessed as reduction in arteriovenous shunt-induced dry thrombus weight at 80 mg/kg, administered via gavage for 7 days prior to arteriovenous shunt-challenge measured up to 15 mins relative to control. Type of series: functional, organism-based. Details: dose 80 mg/kg. An outline of the steps:
as §1

The test system of series [12] is Rattus norvegicus. The series can be described thus: Antithrombotic activity in Sprague-Dawley rat assessed as reduction in arteriovenous shunt-induced wet thrombus weight at 80 mg/kg, administered via gavage for 7 days prior to arteriovenous shunt-challenge measured up to 15 mins relative to control. Type of series: functional, organism-based. Details: dose 80 mg/kg. The gist of the method:
as §1

A short description of series [13]: Aqueous solubility of the compound after 5 hrs by UV-spectrophotometric analysis. Type of series: physicochemical. As to conditions: water.

In general, IC50 refers to the point on the concentration scale where inhibition reaches its midpoint. One may read the solubility as how much of the substance goes into solution per volume. Consider `CCCC[C@H](OC(=O)CN1CCN(C)CC1)c1ccccc1C(=O)O[C@H]1CO[C@H]2[C@@H]1OC[C@H]2OC(=O)c1ccccc1[C@H](CCCC)OC(=O)CN1CCN(C)CC1`, for which the outcome with Rattus norvegicus [1], in the series with Rattus norvegicus [3], in the series on Rattus norvegicus [6], in the series with Rattus norvegicus [8], in the series on Rattus norvegicus [11] and with Rattus norvegicus [12] was Active. Also, the Stability is 4.97 µM in series [2] and 4.92 µM in series [10]. Also, the inhibition entry in the series with Platelet was “Active”. In series [4], this compound gave a concentration at 4 h of 126 ng/mL. In addition, the concentration at 2 h in series [5] is 186 ng/mL. Besides, the IC50 in series [7] came out at 50 µM. Moreover, the concentration at 8 h in series [9] amounted to 16.7 ng/mL. Moreover, the concentration in solution in series [13] (solubility at 5 h) came to 11.2 mg/mL (≈ 13.9 mM).
